Experiments:
Vero = test: Cytotoxicity against african green monkey Vero cells; assay type: cell-based; details: Chlorocebus sabaeus
[1] = tested on: Trypanosoma brucei brucei; test: Antitrypanosomal activity against Trypanosoma brucei brucei MITat 1.2 variant 221; assay type: functional, organism-based
Summary of the method: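 Bloodstream-form parasites (MITat 1.2, variant 221) grown axenically in HMI-9 medium, run by a previously reported protocol. Pentamidine and suramin included as standards. IC50 taken as the mean of three tests done on different days.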

Leishmania donovani [2] = test: Antileishmanial activity against Leishmania donovani axenic amastigotes; assay type: functional, organism-based
Summary of the method: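 L. donovani amastigote-like parasites (WHO MHOM/SD/62/1S-CL2D), axenic; 3-day growth inhibition assay read with tetrazolium dye-based CellTiter reagent; IC50 determined.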

RAW = test: Cytotoxicity against mouse RAW cells; assay type: cell-based
Summary of the method: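 RAW 264.7 murine macrophages in DMEM with 10% heat-inactivated FBS, antibiotics, 2 mM L-glutamine at 37 °C, 5% CO2; 1 × 10^5 cells treated or untreated with compounds for 48 h; viability read with alamarBlue.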

Leishmania donovani [3] = test: Antileishmanial activity against Leishmania donovani promastigotes at 10 uM; assay type: functional
Leishmania donovani [4] = test: Antileishmanial activity against Leishmania donovani promastigotes at 100 uM; assay type: functional
Leishmania donovani [5] = test: Antileishmanial activity against Leishmania donovani promastigotes at 1 uM; assay type: functional
Leishmania donovani [6] = test: Antileishmanial activity against Leishmania donovani promastigotes in RAW cells assessed as reduction in infection; assay type: functional; design: scale not given: the % may be the effect or the level left
Summary of the method: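 RAW 264.7 macrophages (1 × 10^6) plated 2 h, infected 6 h with stationary-phase luciferase-transfected L. donovani promastigotes at 20:1 parasite:macrophage; free parasites washed off with PBS; compound-treated; survival by luciferase luminescence 24 h later; triplicate; % reduction in infection versus untreated wells.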

Row | Compound | IC50 (Vero) [µM] | IC50 [1] [µM] | IC50 (Leishmania donovani [2]) [µM] | Activity (RAW) | inhibition at 10 µM (Leishmania donovani [3]) [%] | inhibition at 100 µM (Leishmania donovani [4]) [%] | inhibition at 1 µM (Leishmania donovani [5]) [%] | Activity (Leishmania donovani [6]) [%]
1 | N=C(N)c1ccc(OCCCCCOc2ccc(C(=N)N)cc2)cc1 [PENTAMIDINE] | 13.7 | 0.0025 | 1.3 | – | – | – | – | –
2 | Cc1ccc(C(=O)Nc2ccc(S(=O)(=O)O)c3cc(S(=O)(=O)O)cc(S(=O)(=O)O)c23)cc1NC(=O)c1cccc(NC(=O)Nc2cccc(C(=O)Nc3cc(C(=O)Nc4ccc(S(=O)(=O)O)c5cc(S(=O)(=O)O)cc(S(=O)(=O)O)c45)ccc3C)c2)c1 [SURAMIN] | – | 0.2 | – | – | – | – | – | –
3 | CC(C)CNC(=O)/C=C/c1ccc2c(c1)OCO2 [FOGARAMIDE] | – | – | – | Non-toxic | – | – | – | –
4 | C=CC(C)(C)c1c(O)c(O)c(C(C)(C)C=C)c2c3c(ccc12)-c1ccc(OC)c(OC)c1[C@H](CC(C)=O)N3C [LUCIDAMINE B] | 17.5 | 4.1 | 6.8 | Toxic | 48 | 64 | 14 | –
5 | c1cc2c(cc1[C@H]1OC[C@H]3[C@@H]1CO[C@@H]3c1ccc3c(c1)OCO3)OCO2 [SESAMIN] | – | – | – | Non-toxic | – | – | – | –
6 | COc1ccc2c(c1OC)CN(C)c1c-2ccc2cc3c(cc12)OCO3 [DIHYDROCHELERYTHRINE] | 35.4 | 0.8 | 2 | – | 89 | 100 | 36 | 70.9
7 | COc1ccc2c(c1OC)[C@H](CC(C)=O)N(C)c1c-2ccc2cc(O)c(O)cc12 [LUCIDAMINE A] | 11.6 | 14.1 | 10.8 | Toxic | 76 | 100 | 23 | –
8 | COc1ccc2c(c1OC)[C@H](CC(C)=O)N(C)c1c-2ccc2cc3c(cc12)OCO3 | 15.3 | 3.9 | 6.6 | – | 87 | 100 | 23 | 57.4

From ChEMBL document CHEMBL1141301, “Trypanocidal and antileishmanial dihydrochelerythrine derivatives from Garcinia lucida” (J Nat Prod, 2007)
